Test results taken from ChEMBL document CHEMBL3769334, “Interaction of prodigiosin with HSA and β-Lg: Spectroscopic and molecular docking studies” (Bioorg Med Chem, 2016).

Columns and labels:
Albumin [1] = molecular target: T1, Albumin (Homo sapiens, UniProt P02768); experiment: Binding affinity to human serum albumin at 310 K after 10 mins by fluorescence assay; format: ADME; settings: isolated protein
Outline: (§1)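 HSA at 0.4 µM in 20 mM Tris pH 7.4, titrated with prodigiosin at 0–3.2 µM from a methanol stock. Samples equilibrated 10 min after each addition. Excitation 295 nm, emission 310–600 nm, intensity read at the emission maximum. Run at 290, 300 and 310 K. Kb and n from log[(F0−F)/F] versus log[Q].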

Beta-lactoglobulin [2] = molecular target: T2, Beta-lactoglobulin (Bos taurus, UniProt P02754); experiment: Binding affinity to bovine beta-lactoglobulin assessed as Stern-Volmer quenching constant at 310 K after 10 mins by fluorescence assay; format: ADME; settings: cattle
T2 sequence (P02754 whole entry): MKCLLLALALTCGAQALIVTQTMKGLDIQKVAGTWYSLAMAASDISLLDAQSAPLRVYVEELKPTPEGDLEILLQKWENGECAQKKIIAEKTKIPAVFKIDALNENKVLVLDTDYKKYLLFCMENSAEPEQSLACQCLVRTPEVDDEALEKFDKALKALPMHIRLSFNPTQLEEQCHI
Outline: (§2)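 Intrinsic Trp fluorescence of β-Lg at 1 µM in Tris-HCl pH 7.4, titrated with prodigiosin added from a methanol stock. Samples equilibrated 10 min after each addition. Excitation 295 nm, emission 310–600 nm, intensity read at the emission maximum. Run at 290, 300 and 310 K with a water-bath thermostat. Binding parameters taken from quenching data.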

Albumin [3] = molecular target: T1, Albumin; experiment: Binding affinity to human serum albumin assessed as Stern-Volmer quenching constant at 290 K after 10 mins by fluorescence assay; format: ADME; settings: isolated protein; outline: as §1
Albumin [4] = molecular target: T1, Albumin; experiment: Binding affinity to human serum albumin assessed as bimolecular quenching rate constant at 310 K after 10 mins by fluorescence assay; format: ADME; settings: isolated protein; outline: as §1
[5] = molecular target: Beta-lactoglobulin (Bos taurus) (UniProt P02754); experiment: Binding affinity to bovine beta-lactoglobulin assessed as quenching of protein-compound complex at protein/compound molar ratio of 7 at 290 K after 10 mins by fluorescence assay; settings: isolated protein
Albumin [6] = molecular target: T1, Albumin; experiment: Binding affinity to human serum albumin assessed as Stern-Volmer quenching constant at 300 K after 10 mins by fluorescence assay; format: ADME; settings: isolated protein; outline: as §1
Beta-lactoglobulin [7] = molecular target: T2, Beta-lactoglobulin; experiment: Binding affinity to bovine beta-lactoglobulin assessed as bimolecular quenching rate constant at 290 K after 10 mins by fluorescence assay; format: ADME; settings: cattle; outline: as §2
Albumin [8] = molecular target: T1, Albumin; experiment: Binding affinity to human serum albumin assessed as bimolecular quenching rate constant at 290 K after 10 mins by fluorescence assay; format: ADME; settings: isolated protein; outline: as §1
Albumin [9] = molecular target: T1, Albumin; experiment: Binding affinity to human serum albumin assessed as Stern-Volmer quenching constant at 310 K after 10 mins by fluorescence assay; format: ADME; settings: isolated protein; outline: as §1
Beta-lactoglobulin [10] = molecular target: T2, Beta-lactoglobulin; experiment: Binding affinity to bovine beta-lactoglobulin at 310 K after 10 mins by fluorescence assay; format: ADME; settings: cattle; outline: as §2
Albumin [11] = molecular target: T1, Albumin; experiment: Binding affinity to human serum albumin assessed as quenching of protein-compound complex at protein/compound molar ratio of 7 at 300 to 310 K after 10 mins by fluorescence assay; format: ADME; settings: isolated protein; outline: as §1
[12] = molecular target: Beta-lactoglobulin (Bos taurus) (UniProt P02754); experiment: Binding affinity to bovine beta-lactoglobulin assessed as quenching of protein-compound complex at protein/compound molar ratio of 7 at 300 K after 10 mins by fluorescence assay; settings: isolated protein
Beta-lactoglobulin [13] = molecular target: T2, Beta-lactoglobulin; experiment: Binding affinity to bovine beta-lactoglobulin assessed as bimolecular quenching rate constant at 310 K after 10 mins by fluorescence assay; format: ADME; settings: cattle; outline: as §2
Albumin [14] = molecular target: T1, Albumin; experiment: Binding affinity to human serum albumin at 290 K after 10 mins by fluorescence assay; format: ADME; settings: isolated protein; outline: as §1
Albumin [15] = molecular target: T1, Albumin; experiment: Binding affinity to human serum albumin at 300 K after 10 mins by fluorescence assay; format: ADME; settings: isolated protein; outline: as §1
Beta-lactoglobulin [16] = molecular target: T2, Beta-lactoglobulin; experiment: Binding affinity to bovine beta-lactoglobulin assessed as Stern-Volmer quenching constant at 290 K after 10 mins by fluorescence assay; format: ADME; settings: cattle; outline: as §2
Albumin [17] = molecular target: T1, Albumin; experiment: Binding affinity to human serum albumin assessed as quenching of protein-compound complex at protein/compound molar ratio of 5 at 290 K after 10 mins by fluorescence assay; format: ADME; settings: isolated protein; outline: as §1
Albumin [18] = molecular target: T1, Albumin; experiment: Binding affinity to human serum albumin assessed as bimolecular quenching rate constant at 300 K after 10 mins by fluorescence assay; format: ADME; settings: isolated protein; outline: as §1
Beta-lactoglobulin [19] = molecular target: T2, Beta-lactoglobulin; experiment: Binding affinity to bovine beta-lactoglobulin assessed as Stern-Volmer quenching constant at 300 K after 10 mins by fluorescence assay; format: ADME; settings: cattle; outline: as §2
[20] = molecular target: Beta-lactoglobulin (Bos taurus) (UniProt P02754); experiment: Binding affinity to bovine beta-lactoglobulin assessed as quenching of protein-compound complex at protein/compound molar ratio of 4 at 310 K after 10 mins by fluorescence assay; settings: isolated protein
Beta-lactoglobulin [21] = molecular target: T2, Beta-lactoglobulin; experiment: Binding affinity to bovine beta-lactoglobulin at 300 K after 10 mins by fluorescence assay; format: ADME; settings: cattle; outline: as §2
Beta-lactoglobulin [22] = molecular target: T2, Beta-lactoglobulin; experiment: Binding affinity to bovine beta-lactoglobulin assessed as association constant at pH 7.4 after 30 mins by fluorescence assay; format: ADME; settings: cattle, pH 7.4, 0.5 h
Outline: (§3)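 β-Lg solutions at pH 3.0, 5.5 and 7.4, incubated 30 min at 25 °C before prodigiosin was added. Intrinsic fluorescence excited at 295 nm, emission monitored at 310–600 nm.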

Beta-lactoglobulin [23] = molecular target: T2, Beta-lactoglobulin; experiment: Binding affinity to bovine beta-lactoglobulin assessed as association constant at pH 3 after 30 mins by fluorescence assay; format: ADME; settings: cattle, pH 3, 0.5 h; outline: as §3
Beta-lactoglobulin [24] = molecular target: T2, Beta-lactoglobulin; experiment: Binding affinity to bovine beta-lactoglobulin at 290 K after 10 mins by fluorescence assay; format: ADME; settings: cattle; outline: as §2
Beta-lactoglobulin [25] = molecular target: T2, Beta-lactoglobulin; experiment: Binding affinity to bovine beta-lactoglobulin assessed as association constant at pH 5.5 after 30 mins by fluorescence assay; format: ADME; settings: cattle, pH 5.5, 0.5 h; outline: as §3
Beta-lactoglobulin [26] = molecular target: T2, Beta-lactoglobulin; experiment: Binding affinity to bovine beta-lactoglobulin assessed as bimolecular quenching rate constant at 300 K after 10 mins by fluorescence assay; format: ADME; settings: cattle; outline: as §2
Albumin [27] = molecular target: T1, Albumin; experiment: Displacement of warfarin from human serum albumin at 0.4 to 3.2 uM after 30 mins by fluorescence assay; settings: 0.5 h
Outline: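 HSA and warfarin at equal (1:1) concentrations, preincubated 30 min. Prodigiosin added at 0.4–3 µM. Fluorescence excited at 295 nm and recorded at 310–600 nm, with and without prodigiosin.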

T1 sequence (P02768 whole entry): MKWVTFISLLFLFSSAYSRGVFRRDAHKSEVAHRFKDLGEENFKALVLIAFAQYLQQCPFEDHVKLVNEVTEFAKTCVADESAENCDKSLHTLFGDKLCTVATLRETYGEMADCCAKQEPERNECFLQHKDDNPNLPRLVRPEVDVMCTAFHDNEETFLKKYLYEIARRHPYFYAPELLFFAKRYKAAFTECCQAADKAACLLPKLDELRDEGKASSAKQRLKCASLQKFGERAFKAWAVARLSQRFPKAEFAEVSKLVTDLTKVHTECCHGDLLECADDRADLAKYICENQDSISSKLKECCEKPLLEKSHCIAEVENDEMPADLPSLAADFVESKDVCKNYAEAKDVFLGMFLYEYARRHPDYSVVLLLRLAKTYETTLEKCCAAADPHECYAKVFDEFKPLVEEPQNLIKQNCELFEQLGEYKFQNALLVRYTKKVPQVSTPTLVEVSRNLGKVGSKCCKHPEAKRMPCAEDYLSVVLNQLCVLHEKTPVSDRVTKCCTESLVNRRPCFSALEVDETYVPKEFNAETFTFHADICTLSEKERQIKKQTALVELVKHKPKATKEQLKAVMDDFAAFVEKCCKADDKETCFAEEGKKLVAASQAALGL

CCCCCC1=C/C(=C\c2[nH]c(-c3ccc[nH]3)cc2OC)N=C1C
Activity (Albumin [1]): Dose-dependent effect | Kb (Albumin [1]): 34000 M⁻¹ | KSV (Beta-lactoglobulin [2]): 10.6 ×10⁴ /M | KSV (Albumin [3]): 8.14 ×10⁴ /M | Kq (Albumin [4]): 4.043 ×10¹² /M/s | Activity [5]: 78% | KSV (Albumin [6]): 6.891 ×10⁴ /M | Kq (Beta-lactoglobulin [7]): 3.92 ×10¹² /M/s | Kq (Albumin [8]): 8.14 ×10¹² /M/s | KSV (Albumin [9]): 4.043 ×10⁴ /M | Kb (Beta-lactoglobulin [10]): 53700 M⁻¹ | Activity (Albumin [11]): 85% | Activity [12]: 82% | Kq (Beta-lactoglobulin [13]): 8.28 ×10¹² /M/s | Activity (Albumin [14]): Dose-dependent effect | Kb (Albumin [14]): 48400 M⁻¹ | Activity (Albumin [15]): Dose-dependent effect | Kb (Albumin [15]): 44100 M⁻¹ | KSV (Beta-lactoglobulin [16]): 5.02 ×10⁴ /M | Activity (Albumin [17]): 80% | Kq (Albumin [18]): 6.891 ×10¹² /M/s | KSV (Beta-lactoglobulin [19]): 7.28 ×10⁴ /M | Activity [20]: 90% | Kb (Beta-lactoglobulin [21]): 19900 M⁻¹ | Ka (Beta-lactoglobulin [22]): 1.99 ×10⁴ /M | Ka (Beta-lactoglobulin [23]): 184 M⁻¹ | Kb (Beta-lactoglobulin [24]): 12500 M⁻¹ | Ka (Beta-lactoglobulin [25]): 1548 M⁻¹ | Kq (Beta-lactoglobulin [26]): 5.69 ×10¹² /M/s | Activity (Albumin [27]): Active
